The source made the active and inactive calls. The rule behind the calls is not given here.
What was measured:
Format in all cases: functional
[1] = system: M14; assay: Growth inhibition of human M14 cells at 10 uM after 48 hrs by SRB assay; conditions: M14, 48 h, read-out: GI
Procedure, shortened: (§1)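 Cells grown in RPMI 1640 with 5% FBS and 2 mM L-glutamine, plated at 5000–40,000 cells/well by doubling time and preincubated 24 h (37 °C, 5% CO2); a time-zero plate is TCA-fixed. Single dose added, then 48 h incubation. Fixed with cold TCA, stained with 0.4% SRB, dye solubilized in 10 mM Tris base, absorbance at 515 nm; percent growth vs time-zero and untreated control.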

[2] = system: NCI-H460; assay: Growth inhibition of human NCI-H460 cells at 10 uM after 48 hrs by SRB assay; conditions: NCI-H460, 48 h, read-out: GI; procedure, shortened: as §1
[3] = system: SNB-19; assay: Growth inhibition of human SNB19 cells at 10 uM after 48 hrs by SRB assay; conditions: SNB-19, 48 h, read-out: GI
Procedure, shortened: (§2)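 NCI 60-cell-line screen with a single 10 µM dose. Cells are grown in RPMI 1640 with 5% FBS and 2 mM L-glutamine, plated at 5000–40,000 cells/well according to doubling time, and preincubated 24 h at 37 °C, 5% CO2; time-zero plates are TCA-fixed at that point. Drug exposure is 48 h. Adherent cells are fixed with cold TCA, stained with 0.4% SRB in 1% acetic acid and read at 515 nm. Percent growth is calculated relative to time-zero and untreated controls and reported as GI%.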

[4] = system: NCI-H522; assay: Growth inhibition of human NCI-H522 cells at 10 uM after 48 hrs by SRB assay; conditions: NCI-H522, 48 h, read-out: GI; procedure, shortened: as §1
[5] = system: HOP-62; assay: Growth inhibition of human HOP62 cells at 10 uM after 48 hrs by SRB assay; conditions: HOP-62, 48 h, read-out: GI; procedure, shortened: as §1
[6] = system: MDA-MB-468; assay: Growth inhibition of human MDA-MB-468 cells at 10 uM after 48 hrs by SRB assay; procedure, shortened: as §1
[7] = system: BT-549; assay: Growth inhibition of human BT549 cells at 10 uM after 48 hrs by SRB assay; conditions: BT-549, 48 h, read-out: GI; procedure, shortened: as §1
[8] = system: SK-MEL-28; assay: Growth inhibition of human SK-MEL-28 cells at 10 uM after 48 hrs by SRB assay; conditions: SK-MEL-28, 48 h, read-out: GI; procedure, shortened: as §1
[9] = system: RXF 393; assay: Growth inhibition of human RXF393 cells at 10 uM after 48 hrs by SRB assay; conditions: RXF 393, 48 h, read-out: GI; procedure, shortened: as §1
[10] = system: DU-145; assay: Growth inhibition of human DU145 cells at 10 uM after 48 hrs by SRB assay; conditions: DU-145, 48 h, read-out: GI; procedure, shortened: as §1
[11] = system: MCF7; assay: Growth inhibition of human MCF7 cells at 10 uM after 48 hrs by SRB assay; conditions: MCF7, 48 h, read-out: GI; procedure, shortened: as §1
[12] = system: UACC-62; assay: Growth inhibition of human UACC62 cells at 10 uM after 48 hrs by SRB assay; conditions: UACC-62, 48 h, read-out: GI; procedure, shortened: as §2
[13] = system: SF-295; assay: Growth inhibition of human SF295 cells at 10 uM after 48 hrs by SRB assay; conditions: SF-295, 48 h, read-out: GI; procedure, shortened: as §1
[14] = system: Malme-3M; assay: Growth inhibition of human MALME-3M cells at 10 uM after 48 hrs by SRB assay; conditions: read-out: GI; procedure, shortened: as §1
[15] = system: OVCAR-4; assay: Growth inhibition of human OVCAR4 cells at 10 uM after 48 hrs by SRB assay; conditions: OVCAR-4, 48 h, read-out: GI; procedure, shortened: as §1
[16] = system: SR; assay: Growth inhibition of human SR cells at 10 uM after 48 hrs by SRB assay; conditions: read-out: GI; procedure, shortened: as §2
[17] = system: NCI-H322M; assay: Growth inhibition of human NCI-H322M cells at 10 uM after 48 hrs by SRB assay; conditions: read-out: GI; procedure, shortened: as §1
[18] = system: LOX IMVI; assay: Growth inhibition of human LOXIMVI cells at 10 uM after 48 hrs by SRB assay; conditions: read-out: GI; procedure, shortened: as §1
[19] = system: HOP-92; assay: Growth inhibition of human HOP92 cells at 10 uM after 48 hrs by SRB assay; conditions: HOP-92, 48 h, read-out: GI; procedure, shortened: as §1
[20] = system: IGROV-1; assay: Growth inhibition of human IGROV1 cells at 10 uM after 48 hrs by SRB assay; conditions: IGROV-1, 48 h, read-out: GI; procedure, shortened: as §1
[21] = system: SN12C; assay: Growth inhibition of human SN12C cells at 10 uM after 48 hrs by SRB assay; conditions: read-out: GI; procedure, shortened: as §2
[22] = system: UO-31; assay: Growth inhibition of human UO31 cells at 10 uM after 48 hrs by SRB assay; conditions: UO-31, 48 h, read-out: GI; procedure, shortened: as §2
[23] = system: SF-268; assay: Growth inhibition of human SF268 cells at 10 uM after 48 hrs by SRB assay; conditions: SF-268, 48 h, read-out: GI; procedure, shortened: as §1
[24] = Growth inhibition of human NCI-ADR-RES cells at 10 uM after 48 hrs by SRB assay; conditions: read-out: GI; procedure, shortened: as §1
[25] = system: ACHN; assay: Growth inhibition of human ACHN cells at 10 uM after 48 hrs by SRB assay; conditions: read-out: GI; procedure, shortened: as §1
[26] = system: SK-MEL-2; assay: Growth inhibition of human SK-MEL-2 cells at 10 uM after 48 hrs by SRB assay; conditions: SK-MEL-2, 48 h, read-out: GI; procedure, shortened: as §1
[27] = system: 786-0; assay: Growth inhibition of human 786-0 cells at 10 uM after 48 hrs by SRB assay; conditions: 786-0, 48 h, read-out: GI; procedure, shortened: as §1
[28] = system: SK-MEL-5; assay: Growth inhibition of human SK-MEL-5 cells at 10 uM after 48 hrs by SRB assay; conditions: SK-MEL-5, 48 h, read-out: GI; procedure, shortened: as §1
[29] = system: CAKI-1; assay: Growth inhibition of human Caki1 cells at 10 uM after 48 hrs by SRB assay; conditions: CAKI-1, 48 h, read-out: GI; procedure, shortened: as §1
[30] = system: U-251; assay: Growth inhibition of human U251 cells at 10 uM after 48 hrs by SRB assay; conditions: U-251, 48 h, read-out: GI; procedure, shortened: as §2
[31] = system: PC-3; assay: Growth inhibition of human PC3 cells at 10 uM after 48 hrs by SRB assay; conditions: PC-3, 48 h, read-out: GI; procedure, shortened: as §1
[32] = system: OVCAR-5; assay: Growth inhibition of human OVCAR5 cells at 10 uM after 48 hrs by SRB assay; conditions: OVCAR-5, 48 h, read-out: GI; procedure, shortened: as §1
[33] = system: SF-539; assay: Growth inhibition of human SF539 cells at 10 uM after 48 hrs by SRB assay; conditions: for inhibition of growth at 10 µM: SF-539, 48 h, read-out: GI; procedure, shortened: as §1
[34] = system: NCI-H23; assay: Growth inhibition of human NCI-H23 cells at 10 uM after 48 hrs by SRB assay; conditions: NCI-H23, 48 h, read-out: GI; procedure, shortened: as §1
[35] = system: HCT-15; assay: Growth inhibition of human HCT15 cells at 10 uM after 48 hrs by SRB assay; conditions: HCT-15, 48 h, read-out: GI; procedure, shortened: as §1
[36] = system: A498; assay: Growth inhibition of human A498 cells at 10 uM after 48 hrs by SRB assay; conditions: for inhibition of growth at 10 µM: A498, 48 h, read-out: GI; procedure, shortened: as §1
[37] = system: Hs-578T; assay: Growth inhibition of human Hs578T cells at 10 uM after 48 hrs by SRB assay; conditions: for inhibition of growth at 10 µM: read-out: GI; procedure, shortened: as §1

SMILES | inhibition of growth at 10 µM [2] [%] | inhibition of growth at 10 µM [3] [%] | inhibition of growth at 10 µM [4] [%] | inhibition of growth at 10 µM [5] [%] | inhibition of growth at 10 µM [7] [%] | inhibition of growth at 10 µM [9] [%] | inhibition of growth at 10 µM [10] [%] | inhibition of growth at 10 µM [11] [%] | inhibition of growth at 10 µM [12] [%] | inhibition of growth at 10 µM [13] [%] | inhibition of growth at 10 µM [14] [%] | inhibition of growth at 10 µM [15] [%] | inhibition of growth at 10 µM [17] [%] | inhibition of growth at 10 µM [18] [%] | inhibition of growth at 10 µM [19] [%] | inhibition of growth at 10 µM [20] [%] | inhibition of growth at 10 µM [21] [%] | inhibition of growth at 10 µM [22] [%] | inhibition of growth at 10 µM [23] [%] | inhibition of growth at 10 µM [24] [%] | also measured
O=c1c2cccc3c(Nc4ccc(Br)cn4)ccc(c32)c2nc3ccccc3n12 | < 20 | < 20 | < 20 | < 20 | < 20 | < 20 | < 20 | 95.8 | < 20 | < 20 | < 20 | 46.3 | 22.1 | < 20 | 37.6 | 51.1 | < 20 | 47.9 | < 20 | < 20 | inhibition of growth at 10 µM [1]: < 20%; growth inhibition (GI) [6]: Active; inhibition of growth at 10 µM [8]: 27.1%; inhibition of growth at 10 µM [16]: 47.1%; inhibition of growth at 10 µM [25]: < 20%; inhibition of growth at 10 µM [26]: < 20%; inhibition of growth at 10 µM [27]: < 20%; inhibition of growth at 10 µM [28]: 23.8%; inhibition of growth at 10 µM [29]: < 20%; inhibition of growth at 10 µM [30]: < 20%; inhibition of growth at 10 µM [31]: 23.3%; inhibition of growth at 10 µM [32]: < 20%; inhibition of growth at 10 µM [33]: < 20%; inhibition of growth at 10 µM [34]: < 20%; inhibition of growth at 10 µM [35]: 28%; inhibition of growth at 10 µM [36]: < 20%; inhibition of growth at 10 µM [37]: < 20%
O=c1c2cccc3c(NCCO)ccc(c32)c2nc3ccccc3n12 | 42.8 | < 20 | < 20 | < 20 | < 20 | < 20 | < 20 | 57.5 | 23.6 | < 20 | < 20 | < 20 | < 20 | < 20 | 40 | 63.5 | < 20 | 38.3 | < 20 | < 20 | inhibition of growth at 10 µM [1]: < 20%; inhibition of growth at 10 µM ([6]; MDA-MB-468, 48 h, read-out: GI): 81.1%; inhibition of growth at 10 µM [8]: < 20%; inhibition of growth at 10 µM [25]: < 20%; inhibition of growth at 10 µM [26]: < 20%; inhibition of growth at 10 µM [27]: < 20%; inhibition of growth at 10 µM [28]: 20.2%; inhibition of growth at 10 µM [29]: < 20%; inhibition of growth at 10 µM [30]: < 20%; inhibition of growth at 10 µM [31]: < 20%; inhibition of growth at 10 µM [32]: < 20%; inhibition of growth at 10 µM [33]: < 20%; inhibition of growth at 10 µM [34]: 22.2%; inhibition of growth at 10 µM [35]: < 20%; inhibition of growth at 10 µM [36]: 32.9%; inhibition of growth at 10 µM [37]: < 20%
O=c1[nH]cc(F)c(=O)[nH]1 [FLUOROURACIL] | 13 | 65.9 | 58 | 47.8 | 37.8 | 34.3 | 35.5 | 11.5 | 39.7 | 69.1 | 58.2 | 59.4 | 59.5 | 30.4 | 50.6 | 51.2 | 54 | 41.3 | 59 | 47.6 | inhibition of growth at 10 µM [16]: 24.8%; inhibition of growth at 10 µM [25]: 39.3%; inhibition of growth at 10 µM [26]: 95.5%; inhibition of growth at 10 µM [27]: 48.7%; inhibition of growth at 10 µM [28]: 33.7%; inhibition of growth at 10 µM [29]: 39.4%; inhibition of growth at 10 µM [30]: 50.3%; inhibition of growth at 10 µM [31]: 58.2%; inhibition of growth at 10 µM [32]: 44.3%; growth inhibition (GI) [33]: Active; inhibition of growth at 10 µM [34]: 39%; inhibition of growth at 10 µM [35]: 26.5%; growth inhibition (GI) [36]: Active; growth inhibition (GI) [37]: Active
